Measurements pooled from the literature.
Cell line: PC-9
Effect on: cell growth or viability
Time: 72 h

Compound | method | concentration | endpoint | result
CC(C)CCn1cnc2ccc(-c3ccc4sc(NC(=O)Nc5ccc(F)cc5)nc4c3)cc2c1=O | MTT |  | IC50 | 9.09 µM
COc1ccc(N(Cc2csc(-c3ccc(C)cc3)n2)C(=O)CCCCCC(=O)NO)cc1 | MTT |  | IC50 | 0.46 µM
O=C(Nc1ccc(Cl)cc1)Nc1ccc(-c2cn(Cc3ccc(Br)cc3)nn2)cc1 | CCK-8 | 50 µM | viability | 80.4%
COc1ccc(NC(=O)Nc2ccc(-c3cn(Cc4ccc(Br)cc4)nn3)cc2)cc1 | CCK-8 | 20 µM | viability | 93%
O=C(NCc1cn(Cc2ccc(Cl)cc2)nn1)Nc1ccccc1Br | CCK-8 | 50 µM | viability | 127%
COc1ccc(NC(=O)Nc2cccc(-c3cn(Cc4ccc(Cl)cc4)nn3)c2)cc1 | CCK-8 | 50 µM | viability | 89.5%
CCCCNC(=O)Nc1nc2cc(-c3ccc4ncn(Cc5ccccc5)c(=O)c4c3)ccc2s1 | MTT |  | IC50 | > 20 µM
O=C(Nc1cccc(-c2cn(Cc3ccc(Br)cc3)nn2)c1)Nc1ccccc1Br | CCK-8 | 50 µM | viability | 92.6%
O=C(Nc1nc2cc(-c3ccc4ncn(Cc5ccccc5)c(=O)c4c3)ccc2s1)c1ccccc1 | MTT |  | IC50 | > 20 µM
O=C(Nc1ccc(-c2cn(Cc3ccc(Cl)cc3)nn2)cc1)Nc1ccccc1Br | CCK-8 | 50 µM | viability | 103%
COc1ccc(NC(=O)Nc2nc3cc(-c4ccc5ncn(CCN6CCOCC6)c(=O)c5c4)ccc3s2)cc1 | MTT |  | IC50 | > 20 µM
COc1ccc(NC(=O)Nc2ccc(-c3cn(Cc4ccc(C)cc4)nn3)cc2)cc1 | CCK-8 | 50 µM | viability | 96%
O=C(Nc1ccc(F)cc1)Nc1nc2cc(-c3ccc4ncn(CC5CC5)c(=O)c4c3)ccc2s1 | MTT |  | IC50 | > 20 µM
COc1ccc(N(Cc2nc(-c3ccc(F)cc3)cs2)C(=O)CCCCCC(=O)NO)cc1 | MTT |  | IC50 | 0.73 µM
COc1ccc(NC(=O)Nc2cccc(-c3cn(Cc4ccc(C)cc4)nn3)c2)cc1 | CCK-8 | 50 µM | viability | 92.6%
O=C(Nc1ccc(Cl)cc1)Nc1cccc(-c2cn(Cc3ccc(Cl)cc3)nn2)c1 | CCK-8 | 20 µM | viability | 95.4%
COc1ccc(NC(=O)NCc2cn(Cc3ccc(Br)cc3)nn2)cc1 | CCK-8 | 20 µM | viability | 100%
COc1ccc(NC(=O)Nc2nc3cc(-c4ccc5ncn(Cc6ccccc6)c(=O)c5c4)ccc3s2)cc1 | MTT |  | IC50 | > 20 µM
COc1ccc(NC(=O)Nc2ccc(-c3cn(Cc4ccc(Cl)cc4)nn3)cc2)cc1 | CCK-8 | 20 µM | viability | 91%
O=C(NCc1cn(Cc2ccc(Br)cc2)nn1)Nc1ccccc1Br | CCK-8 | 20 µM | viability | 99.2%
